Experimental data published in ChEMBL document CHEMBL4402517, “Rational modification of Mannich base-type derivatives as novel antichagasic compounds: Synthesis, in vitro and in vivo evaluation” (Bioorg Med Chem, 2019).

Legend:
[1] = test system: Trypanosoma cruzi; assay: Antitrypanosomal activity against Trypanosoma cruzi MHOM/Pe/2011/Arequipa;DTU 5 bloodstream trypomastigote infected in BALB/c mouse assessed as parasitemia reactivation in chronic phase at 20 mg/kg/day, po administered for 5 consecutive days starting from day 70 post infection followed by cyclophosphamide induced immunosuppression on day 80 post infection by Neubauer chamber relative to control; type: functional
Procedure, shortened: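 Female BALB/c mice (three per group) were infected i.p. with 5 × 10^5 Arequipa bloodstream trypomastigotes and treated orally at 20 mg/kg/day for 5 days (vehicle 5% DMSO/0.5% HPMC). Once parasitemia was undetectable (day 80 pi), cyclophosphamide 200 mg/kg was given i.p. Bloodstream parasites were then counted to give % reactivation versus untreated controls.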

[2] = Genotoxicity in Salmonella typhimurium TA1535 harboring pSK1002 assessed as umu gene induction at 0.031 mg/ml in presence of Sprague-Dawley rat liver S9 fraction metabolic activation by SOS/umu assay relative to control; type: toxicity, subcellular; details: salmonella enterica subsp. enterica serovar typhimurium, read-out: FC
Procedure, shortened: (§1)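 umu induction in S. typhimurium TA1535/pSK1002, with or without S9 mix, in 96-well format. β-galactosidase read colorimetrically with ONPG substrate. Output given as relative units and induction factor (IF). The run is valid if positive controls reach IF ≥2. A compound counts as genotoxic at IF ≥2 at a concentration giving ≥80% bacterial survival.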

[3] = Genotoxicity in Salmonella typhimurium TA1535 harboring pSK1002 assessed as umu gene induction at 0.25 mg/ml in absence of Sprague-Dawley rat liver S9 fraction metabolic activation by SOS/umu assay relative to control; type: toxicity; details: salmonella enterica subsp. enterica serovar typhimurium, read-out: FC; procedure, shortened: as §1
[4] = Genotoxicity in Salmonella typhimurium TA1535 harboring pSK1002 assessed as survival at 0.5 mg/ml in presence of Sprague-Dawley rat liver S9 fraction metabolic activation by SOS/umu assay relative to control; type: toxicity, subcellular; details: salmonella enterica subsp. enterica serovar typhimurium, read-out: Survival
Procedure, shortened: (§2)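 Survival of S. typhimurium TA1535/pSK1002 exposed to a range of compound concentrations with or without S9 mix in 96-well format. Survival percentage measured as the cytotoxicity arm of the SOS/umu test. Concentrations with survival ≥80% are counted as non-cytotoxic.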

[5] = Genotoxicity in Salmonella typhimurium TA1535 harboring pSK1002 assessed as umu gene induction at 0.008 mg/ml in presence of Sprague-Dawley rat liver S9 fraction metabolic activation by SOS/umu assay relative to control; type: toxicity, subcellular; details: salmonella enterica subsp. enterica serovar typhimurium, read-out: FC; procedure, shortened: as §1
[6] = (§3) Toxicity in BALB/c mouse infected with Trypanosoma cruzi MHOM/Pe/2011/Arequipa;DTU 5 bloodstream trypomastigote assessed as increase in serum total bilirubin level in acute phase at 20 mg/kg/day, po administered for 5 consecutive days starting from day 8 post infection and measured at day 14 post infection by biochemical analysis relative to control; type: organism-based; details: in vivo
Procedure, shortened: (§4)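 Female BALB/c mice (10–12 weeks, 14–20 g; groups of three) were infected i.p. with 5 × 10^5 Arequipa bloodstream trypomastigotes. Dosing was oral at 20 mg/kg/day for 5 days, from day 8 pi (acute) or day 70 pi (chronic), as a 2 mg/ml suspension in 5% DMSO/0.5% HPMC; controls received vehicle. Cyclophosphamide 200 mg/kg i.p. was given at day 80 pi. Serum was collected 2 days post-treatment and at necropsy by cardiac puncture and compared with infected untreated controls.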

[7] = Genotoxicity in Salmonella typhimurium TA1535 harboring pSK1002 assessed as survival at 0.008 mg/ml in presence of Sprague-Dawley rat liver S9 fraction metabolic activation by SOS/umu assay relative to control; type: toxicity, subcellular; details: salmonella enterica subsp. enterica serovar typhimurium, read-out: Survival; procedure, shortened: as §2
[8] = Genotoxicity in Salmonella typhimurium TA1535 harboring pSK1002 assessed as umu gene induction at 0.008 mg/ml in absence of Sprague-Dawley rat liver S9 fraction metabolic activation by SOS/umu assay relative to control; type: toxicity; details: salmonella enterica subsp. enterica serovar typhimurium, read-out: FC; procedure, shortened: as §1
[9] = Genotoxicity in Salmonella typhimurium TA1535 harboring pSK1002 assessed as umu gene induction at 0.004 mg/ml in presence of Sprague-Dawley rat liver S9 fraction metabolic activation by SOS/umu assay relative to control; type: toxicity, subcellular; details: salmonella enterica subsp. enterica serovar typhimurium, read-out: FC; procedure, shortened: as §1
[10] = Selectivity index, ratio of IC50 for African green monkey Vero cells to IC50 for Trypanosoma cruzi TINF/CH/1956/Tulahuen;DTU 6 amastigote forms; type: toxicity; details: read-out: Selectivity Index
Procedure, shortened: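 Vero cells (1 × 10^4/well) were infected with trypomastigotes at MOI 10:1 for 24 h and washed with PBS. They were then exposed to 3.1–50 µM for 72 h at 37 °C in 5% CO2, and amastigotes were counted after Giemsa staining. Triplicates in two determinations; nonlinear regression.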

[11] = Genotoxicity in Salmonella typhimurium TA1535 harboring pSK1002 assessed as survival at 0.125 mg/ml in absence of Sprague-Dawley rat liver S9 fraction metabolic activation by SOS/umu assay relative to control; type: toxicity; details: salmonella enterica subsp. enterica serovar typhimurium, read-out: Survival; procedure, shortened: as §2
[12] = Genotoxicity in Salmonella typhimurium TA1535 harboring pSK1002 assessed as survival at 0.031 mg/ml in presence of Sprague-Dawley rat liver S9 fraction metabolic activation by SOS/umu assay relative to control; type: toxicity, subcellular; details: salmonella enterica subsp. enterica serovar typhimurium, read-out: Survival; procedure, shortened: as §2
[13] = Genotoxicity in Salmonella typhimurium TA1535 harboring pSK1002 assessed as umu gene induction at 0.002 mg/ml in presence of Sprague-Dawley rat liver S9 fraction metabolic activation by SOS/umu assay relative to control; type: toxicity, subcellular; details: salmonella enterica subsp. enterica serovar typhimurium, read-out: FC; procedure, shortened: as §1
[14] = (§5) Toxicity in BALB/c mouse infected with Trypanosoma cruzi MHOM/Pe/2011/Arequipa;DTU 5 bloodstream trypomastigotes assessed as decrease in serum alkaline phosphatase level in chronic phase at 20 mg/kg/day, po administered for 5 consecutive days starting from day 70 post infection measured on day 100 post infection relative to control; type: organism-based; set-up: scale not given: the % may be the effect or the level left; details: in vivo; procedure, shortened: as §4
[15] = Genotoxicity in Salmonella typhimurium TA1535 harboring pSK1002 assessed as umu gene induction at 0.063 mg/ml in absence of Sprague-Dawley rat liver S9 fraction metabolic activation by SOS/umu assay relative to control; type: toxicity; details: salmonella enterica subsp. enterica serovar typhimurium, read-out: FC; procedure, shortened: as §1
[16] = Genotoxicity in Salmonella typhimurium TA1535 harboring pSK1002 assessed as umu gene induction at 0.5 mg/ml in absence of Sprague-Dawley rat liver S9 fraction metabolic activation by SOS/umu assay relative to control; type: toxicity; details: salmonella enterica subsp. enterica serovar typhimurium, read-out: FC; procedure, shortened: as §1
[17] = test system: Trypanosoma cruzi; assay: (§6) Antitrypanosomal activity against Trypanosoma cruzi MHOM/Pe/2011/Arequipa;DTU 5 bloodstream trypomastigote infected in BALB/c mouse assessed as parasite-free muscle in chronic phase at 20 mg/kg/day, po administered for 5 consecutive days starting from day 70 post infection followed by cyclophosphamide induced immunosuppression on day 80 post infection measured after day 100 post infection by PCR method relative to control; type: functional
Procedure, shortened: (§7)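 Female BALB/c mice (10–12 weeks, three per group) were infected i.p. with 5 × 10^5 Arequipa bloodstream trypomastigotes. Dosing was oral, 20 mg/kg/day for 5 days, as a suspension in 5% DMSO/0.5% HPMC. Cyclophosphamide 200 mg/kg i.p. was given at day 80 pi. At necropsy (day 100) tissues were tested by PCR on the splice leader region (primers TC/TC1, 300 bp). Scored as x/3 mice positive.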

[18] = test system: Trypanosoma cruzi; assay: as §6, with “heart” for “muscle”; type: functional; procedure, shortened: as §7
[19] = as §3, with “as change” for “as increase”, “measured on” for “measured at”, “day 100” for “day 14”; type: organism-based; details: in vivo; procedure, shortened: as §4
[20] = as §5, with “trypomastigote” for “trypomastigotes”, “total bilirubin” for “alkaline phosphatase”; type: organism-based; set-up: scale not given: the % may be the effect or the level left; details: in vivo; procedure, shortened: as §4

| SMILES | Activity [1] | fold induction at 0.031 mg/ml [2] | fold induction at 0.25 mg/ml [3] | viability at 0.5 mg/ml [4] | fold induction at 0.008 mg/ml [5] | Activity [6] | viability at 0.008 mg/ml [7] | fold induction at 0.008 mg/ml [8] | fold induction at 0.004 mg/ml [9] | selectivity ratio [10] | viability at 0.125 mg/ml [11] | viability at 0.031 mg/ml [12] | fold induction at 0.002 mg/ml [13] | Activity [14] | fold induction at 0.063 mg/ml [15] | fold induction at 0.5 mg/ml [16] | Activity [17] | Activity [18] | Activity [19] | Activity [20] |
| --- | --- | --- | --- | --- | --- | --- | --- | --- | --- | --- | --- | --- | --- | --- | --- | --- | --- | --- | --- | --- |
| O=C(CCN1CCN(c2ccc(C(F)(F)F)cc2)CC1)c1ccc(O)cc1 | 30% | 0.87 | 0.52 | 124% | 0.83 | > 40% | 104% | 0.75 | 0.77 | 27.4 | 122% | 107% | 0.89 | <= 30% | 0.67 | 0.43 | 50% | 50% |  |  |
| O=C(CCN1CCN(c2ccc(Cl)cc2)CC1)c1ccc(O)cc1 | 20% | 0.83 | 0.49 | 157% | 0.77 | <= 10% | 109% | 0.71 | 0.71 | 34.5 | 198% | 102% | 0.74 |  | 0.71 | 0.26 | 63% | 63% | > 10% | <= 10% |
| O=C(Cn1ccnc1[N+](=O)[O-])NCc1ccccc1 [BENZNIDAZOLE] | 40% |  |  |  |  |  |  |  |  | > 51.7 |  |  |  | <= 10% |  |  | 38% | 38% | > 10% | <= 10% |
